Results gathered from unrelated publications.
Target: Myosin light chain kinase family member 4 (MYLK4, Homo sapiens, UniProt Q86YV6)
Sequence (Q86YV6 1-388, as in one of the studies): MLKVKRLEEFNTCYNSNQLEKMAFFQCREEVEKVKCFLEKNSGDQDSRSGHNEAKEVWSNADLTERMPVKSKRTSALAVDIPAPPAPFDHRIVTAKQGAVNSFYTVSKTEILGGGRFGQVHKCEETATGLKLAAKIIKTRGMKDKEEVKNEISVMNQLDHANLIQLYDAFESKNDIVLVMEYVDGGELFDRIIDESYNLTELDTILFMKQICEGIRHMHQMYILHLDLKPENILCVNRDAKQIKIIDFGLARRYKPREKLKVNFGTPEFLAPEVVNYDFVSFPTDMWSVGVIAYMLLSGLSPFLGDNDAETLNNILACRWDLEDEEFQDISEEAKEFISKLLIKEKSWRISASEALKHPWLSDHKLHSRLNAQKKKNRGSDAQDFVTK

SMILES	observed	method	tested at	remaining binding
C[C@H](c1cccc(C#N)c1)n1cc(Cl)cc(C(N)=O)c1=N	cell-free assay	competition with immobilised ligand	1 µM	100%
Cc1cnn2ncc(-c3ccnc(N(C)C)n3)c2c1	binding	–	1 µM	80%
Cc1cnc(Nc2ccc(C(=O)N3CCC(N4CCCC4)CC3)cc2)nc1-c1cc2ccccc2s1	binding	competition with immobilised ligand	1 µM	0%
COc1cnc(Nc2cccc(S(N)(=O)=O)c2)nc1N1CCN(c2ccccc2)C(=O)C1	binding	competition with immobilised ligand	1 µM	100%
CCS(=O)(=O)c1cc2cc(C[C@@](O)(CC(C)(C)c3ccc(F)cc3C(N)=O)C(F)(F)F)[nH]c2cn1	cell-free assay	competition with immobilised ligand	1 µM	100%
O=C(Nc1c[nH]nc1C(=O)NC1CCNCC1)c1cc(F)cc(F)c1	binding	competition with immobilised ligand	1 µM	100%
CC(=O)c1c(NS(C)(=O)=O)c2cc(-c3ccc(Cl)cc3)c(-c3ccc(Cl)cc3Cl)nc2n(C)c1=O	cell-free assay	competition with immobilised ligand	1 µM	100%
Nc1ncc2c(n1)-c1c([nH]c3ccc(C#CC4CC4)cc13)CCCC2	binding	competition with immobilised ligand	1 µM	83%
CCC(=O)N[C@@H]1CC[C@H](C(=O)N(C)c2ccc(-c3nc4ccccc4o3)cc2)C1	cell-free assay	competition with immobilised ligand	1 µM	100%
COc1ncc2cc3ccccc3nc2c1C#N	cell-free assay	competition with immobilised ligand	5 µM	93%
O=C(NCCCN1CCOCC1)c1ccc(Nc2ncc(Cl)c(-c3ccc(Cl)s3)n2)cc1	binding	competition with immobilised ligand	1 µM	0.05%
N[C@H]1CCN(c2nccc(-c3cnn4ncccc34)n2)C1	binding	–	1 µM	100%
CS(=O)(=O)N1CCCC(NC(=O)[C@H](CCC2CCCCC2)NC(=O)c2ccc(CNc3ncnc4c3nnn4-c3ccccc3)cc2)C1 (stereo partly shown)	cell-free assay	competition with immobilised ligand	0.1 µM	100%
C[C@@H]1CCN(c2nccc(-c3cnn4ncccc34)n2)C1	binding	–	1 µM	100%
FC(F)(F)Oc1cccc(-c2cnc3ccc(-c4ccncc4)nn23)c1	cell-free assay	competition with immobilised ligand	5 µM	0.35%
CN(CCCC(F)(F)F)c1nccc(-c2cnn3ncccc23)n1	binding	–	1 µM	100%
COc1ccc2c(c1)O[C@@H](c1ccc(OC)c(OC)c1)C[C@H]2NC(=O)C1(c2ccc3c(c2)OC(F)(F)O3)CC1	cell-free assay	competition with immobilised ligand	1 µM	97%
O=C(c1ccc(Nc2ncc(Cl)c(-c3cc4ccccc4s3)n2)cc1)N1CCC(N2CCCC2)CC1	binding	competition with immobilised ligand	1 µM	0.1%
CC1CCCN1c1nccc(-c2cnn3ncccc23)n1 (stereo not shown)	binding	–	1 µM	100%
